# mHtt clearance – compounds clearing mutant huntingtin protein. HeLa Exon1htt(103Q)mCFP, aggregate imaging; zero = plate's median compound well. inhibition, % at 1.5 µM. actives 0.42% (n = 47,000);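 active means inhibition of aggregate fluorescence above about 70%, also judged a hit by eye on the cell image, limit read from the data, passing the limit was not always enough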;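 further: cells exposed to compound for three days before fixation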
# M1 antag – blocks the rat M1 muscarinic receptor response to acetylcholine; B-score at 10 µM; CHO-M1 cells, Fluo-4 calcium, ACh EC80 antagonist mode; active compounds read low; P08482; actives 3.4% (n = 64,000);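 active means calcium fluorescence response, raw or row-and-column corrected B-score, differing from the plate sample mean either way at a set confidence level, mostly lower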
# HEK293 NFkB inh – lowers PMA/ionomycin-induced NF-kB signal in HEK293 cells | HEK-293 NF-kB luciferase reporter, luminescence | inhibition, % at 3 µM | actives 0.21% (n = 62,000) | AID 465;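 active means inhibition above the mean of all tested compounds plus 3 SD, cut at about 40% in these data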
#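 Timing: 1 h pretreatment, 16 h stimulation, 37 °C; system: HEK-293 cells with stable firefly luciferase reporter driven by four HIV NF-kB elements; doses: 3 µM once, 0.30% DMSO; measured by: luciferase luminescence; control set: DMSO and 10 µM reference inhibitor; repeats: single test; reagent: PMA plus ionomycin mix as NF-kB-activating stimulus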
# M1 ag – activates the M1 muscarinic receptor. CHO-M1 cells, Fluo-4 calcium fluorescence, agonist mode; active compounds read high. B-score at 10 µM. actives 3% (n = 64,000). AID 626;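 active means fluorescence rise, raw or as B-score row- and column-corrected plate score, outside the 99.7% band of its plate's samples, either direction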
# Jurkat viability – cytotoxic compounds reducing Jurkat cell viability; Jurkat E6.1 viability, ATP luminescence, 48 h; inhibition, % at 4 µM; actives 1.2% (n = 56,000); AID 463;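 active means inhibition above the mean inhibition of all tested compounds plus 3 SD, cut at about 28% in these data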
# D1 allo mod – allosteric modulators of human D1 dopamine receptor. B-score at 10 µM. HEK293 D1, CRE-luciferase, dopamine EC30 potentiation; actives deviate in either direction. actives 5.9% (n = 58,000);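 active means luminescence count or its row- and column-corrected plate score outside the 99.7% band of the plate's sample wells, on either side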
# Target sequence (P21728 whole entry, looked up): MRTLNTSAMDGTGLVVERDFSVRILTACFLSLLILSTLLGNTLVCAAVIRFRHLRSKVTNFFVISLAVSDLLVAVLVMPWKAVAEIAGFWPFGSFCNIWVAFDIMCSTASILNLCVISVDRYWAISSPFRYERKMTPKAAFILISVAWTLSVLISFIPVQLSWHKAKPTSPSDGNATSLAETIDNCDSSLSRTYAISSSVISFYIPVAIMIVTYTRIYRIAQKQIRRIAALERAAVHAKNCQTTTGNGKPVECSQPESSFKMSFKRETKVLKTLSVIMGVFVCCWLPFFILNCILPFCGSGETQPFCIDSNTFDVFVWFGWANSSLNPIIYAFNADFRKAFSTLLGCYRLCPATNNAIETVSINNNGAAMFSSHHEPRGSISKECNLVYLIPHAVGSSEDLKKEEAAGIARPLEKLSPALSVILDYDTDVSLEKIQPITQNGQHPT
# D1 mod confirm – confirmation of human D1 dopamine receptor allosteric modulators; shares compounds with D1 allo mod; HEK293 D1 CRE-luciferase, dopamine EC30 potentiation; active compounds read high; luminescence at 10 µM; actives 88% (n = 2,200); AID 642;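 active means luminescence in either of two replicates above the same-plate mean plus 3 SD of the low-dose dopamine control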
# D1 no dopamine – activates D1 CRE-luciferase signal without dopamine present; shares compounds with D1 allo mod; HEK293 D1 CRE-luciferase, luminescence, no dopamine; active compounds read high; luminescence at 10 µM; actives 0.8% (n = 1,900); in the data active means luminescence above about 3900
# Isoprot counter – counter-screen for D1 modulators: isoproterenol response in HEK293 cells | shares compounds with D1 allo mod | luminescence at 10 µM | AID 647 | HEK293 D1 CRE-luciferase, isoproterenol EC30 counter-screen; active compounds read high | actives 63% (n = 2,200);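 active means luminescence in either replicate above plate mean of wells with a partly effective reference agonist dose plus 3 SD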;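 further: isoproterenol raises cAMP through native beta-adrenoceptor Gs so signal bypasses D1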
# Hits are given with their value; n = inactive; u = inconclusive; x = no result shown. Only some compounds are listed: those with a hit (about 9.5% of all), similar ones and a draw of the others.
SMILES,mHtt clearance,M1 antag,HEK293 NFkB inh,M1 ag,Jurkat viability,D1 allo mod,D1 mod confirm,D1 no dopamine,Isoprot counter
COc1ccc(-c2nn3c(-c4ccco4)nnc3s2)cc1OC,n,n,n,n,n,16,18008,x,5592
O=c1nc(-c2ccccc2)c2cc(Cl)ccc2[nH]1,n,n,n,n,n,6.7,9072,x,2836
CCCn1c(N2CCN(CC(=O)c3c(C)n(C)c4ccccc34)CC2)nc2c1c(=O)[nH]c(=O)n2C,n,n,n,n,n,4.4,12284,n,5848
Cc1cc(-c2cccs2)c2c(n1)sc1c(=O)[nH]c(=O)[nH]c12,n,n,n,n,n,9.9,13116,n,n
CCC(CC)C(=O)NC12CC3CC(CC(C3)C1)C2,n,x,x,x,x,x,x,x,x
N#CCSc1nc2cc(C(=O)N3CCC(C(N)=O)CC3)ccc2c2nc3ccccc3n12,n,n,n,n,n,10,12528,n,10076
COCCn1c(Cc2ccccc2)nnc1SCC(=O)N(C)C,n,n,n,n,n,n,x,x,x
CCOC(=O)N1CCN(C(=O)Cc2ccsc2)CC1,n,n,n,n,n,n,x,x,x
Oc1ccccc1CNn1cnnc1,n,n,x,n,x,x,x,x,x
CCOc1ccccc1CN1C(=O)NC(C)(c2ccccc2)C1=O (stereo unspecified),n,n,n,n,n,n,x,x,x
CNC(=O)c1[nH]cnc1C(=O)Nc1cccc(OC)c1,n,n,n,n,n,4.5,10128,n,3188
Cn1cc(S(=O)(=O)Nc2ccc(Br)cc2F)c(=O)n(C)c1=O,n,n,n,n,n,n,x,x,x
COc1ccc(NC(=O)C2CC(c3ccc(OC)c(OC)c3)=NO2)cc1OC (stereo unspecified),n,n,n,n,n,7.1,12656,n,3552
CCOC(=O)c1[nH]c2ccccc2c1NC(=O)c1nonc1C,x,n,n,n,x,5.8,11368,n,3528
CCOC(=O)c1[nH]c2ccccc2c1NC(=O)C(C)(C)C,x,n,n,n,n,4.5,7700,n,n
COC(=O)Nc1ccc(OCc2ccccc2)cc1,x,n,n,n,n,n,x,x,x
CCOc1nc(C)ccc1-c1noc(-c2ccccn2)n1,n,n,n,n,n,8,16720,n,4016
COCCCNC(=O)c1ccccc1SC,x,n,n,n,n,n,x,x,x
COc1ccc(CNC(=O)c2ccc3c(c2)N(C)C(=O)CS3=O)cc1 (stereo unspecified),n,n,n,n,n,n,x,x,x
Cn1c(CNc2ccc(Cl)cc2)nc2ccccc21,n,n,n,n,n,x,x,x,x
Cc1ccc(C(c2nnnn2Cc2ccccc2)N2CCN(Cc3ccccc3)CC2)cc1 (stereo unspecified),n,x,x,x,x,x,x,x,x
C=CCn1c(SCC(=O)c2cc(C)n(CCOC)c2C)nc2sc(C)c(C)c2c1=O,n,x,x,x,x,x,x,x,x
CCCOC(=O)C1=C(C)NC2=C(C(=O)CCC2)C1c1cc(OC)ccc1OC (stereo unspecified),n,n,n,n,n,n,x,x,x
Cc1ccc(N(Cc2cc(=O)[nH]c3ccccc23)C(=O)c2ccco2)cc1,n,n,n,n,n,n,x,x,x
CCCc1cn(S(=O)(=O)c2ccc(OC)cc2OC)nc1N,n,n,n,n,n,n,x,x,x
SMILES,mHtt clearance,M1 antag,HEK293 NFkB inh,M1 ag,Jurkat viability,D1 allo mod,D1 mod confirm,D1 no dopamine,Isoprot counter
Cc1cc(N2CCN(S(=O)(=O)c3ccc4c(c3)OCCO4)CC2)n2ncnc2n1,x,n,n,n,n,4.1,6428,n,n
Cc1ccccc1NC(=O)c1nc[nH]c1C(=O)NCc1ccccc1,n,n,n,n,n,5.1,14280,n,n
COc1ccc(C(=O)N2CCc3cc(OC)c(OC)cc3C2)cc1OC,n,n,n,n,n,3.7,9712,n,3188
CCN(CC)c1nc(N)c2c(N)nc3c(c2c1C#N)CC(c1ccccc1)O3 (stereo unspecified),x,2.2,n,n,n,3.6,6688,n,n
CNC(=O)c1ccsc1NC(=O)c1ccc(Cl)s1,x,n,n,n,n,4.9,16692,n,3356
O=C(CSc1nnc2scc(-c3ccccc3)n12)Nc1nsc(-c2ccc(Cl)cc2)n1,x,n,n,n,n,n,x,x,x
N=c1n(CCN2CCCCC2)c2ccccc2n1CC(O)COc1ccccc1 (stereo unspecified),x,n,n,n,n,n,x,x,x
CCOC(=O)N1CCC(N2C(=O)c3ccccc3C2Nc2ccc3c(C)cc(=O)oc3c2)CC1 (stereo unspecified),n,n,n,n,n,n,x,x,x
CCOc1nc(C)ccc1-c1noc(-c2ccco2)n1,n,n,n,n,n,7.2,16212,n,4260
COc1ccc(NC(=O)C2CC(c3cc(OC)c(OC)c(OC)c3)=NO2)cc1OC (stereo unspecified),x,n,n,n,n,n,x,x,x
CCOc1ccc(CNC(=O)c2cc3oc4ccccc4c3n2C)cc1,n,x,x,x,x,x,x,x,x
COc1cc(-c2nn3c(Cc4ccccc4)nnc3s2)cc(OC)c1OC,n,n,n,n,n,4,9884,n,6328
CC(C)(C)C1CCc2onc(C(=O)Nc3cccnc3)c2C1 (stereo unspecified),x,n,n,n,n,10,19704,n,3908
Nc1cccc(Cl)c1N1CCOCC1,n,x,x,x,x,x,x,x,x
COc1ccc(C2=NOC(C(=O)NCc3ccc(F)cc3)C2)cc1OC (stereo unspecified),u,n,n,n,93,37,26920,n,4436
CC(C)Oc1ccc(NC(=O)c2ccncc2)cc1,n,n,n,n,n,n,x,x,x
CCOC(=O)c1ccccc1NC(=O)c1cccs1,n,n,n,n,n,7.2,8864,n,2972
CCCS(=O)(=O)c1c(S(=O)(=O)CCC)c2cc(CC)ccn2c1C(=O)OC,n,n,n,n,n,6.5,13540,n,4544
CSc1nnc(Cn2c(=O)sc3ccccc32)n1-c1ccccc1,n,n,n,n,n,n,x,x,x
Cc1ccc(C2CC(c3ccco3)n3ncnc3N2)cc1 (stereo unspecified),n,n,x,n,x,x,x,x,x
O=C(NCc1cc(C(F)(F)F)cc(C(F)(F)F)c1)C1CC(c2cccc([N+](=O)[O-])c2)=NO1 (stereo unspecified),n,x,x,x,x,x,x,x,x
CCOC(=O)c1ccccc1NC(=O)COc1ccccc1,n,n,n,n,n,13,16280,n,3624
CCOC(=O)c1sc(C)c2c1NC1(CCCCC1)NC2=O,x,n,n,n,n,6.2,14036,x,3196
N#CCc1c(C#N)c(N)nc(N2CCN(S(=O)(=O)c3ccccc3)CC2)c1C#N,n,n,n,n,n,5.5,11684,n,3204
O=S1(=O)C=CC(Nc2ccccc2)C1 (stereo unspecified),n,x,x,x,x,x,x,x,x
COCC(C)n1c(C)cc(C(=O)COC(=O)c2ccc3ncsc3c2)c1C (stereo unspecified),n,n,n,n,n,n,x,x,x
